# This is a sample that favours compounds with a hit; in the whole collection about 2.3% have one here.
# TRPC4 block = TRPC4 (mouse) channel inhibition. Q9QUQ5. HEK293 TRPC4beta/mu-opioid, DAMGO-evoked Fluo4 calcium flux; active compounds read low. B-score at 10 µM. 300,000 compounds, 0.39% hits. AID 2247;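 active = B-score over 3 SD under the library average, no early fluorescence shift, positive overall ratio signal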
#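 Material: HEK293 cells with stable TRPC4beta plus mu-opioid receptor expression / Probe or stimulus: DAMGO in two steps, submaximal then maximal / Compound: single concentration per test compound / Technique: kinetic Fluo4 fluorescence imaging of calcium influx / Read-out: per-well B score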
# TRPC6 inh = blocks the mouse TRPC6 cation channel; Q61143; HEK293-TRPC6, membrane potential dye, ACh-evoked depolarization; active compounds read low; B-score at 10 µM; 310,000 compounds, 1.1% hits;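 active = B-score under library mean minus 3 SD, initial fluorescence not abnormally high, positive integrated signal ratio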;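 also: B-score derived from integrated fluorescence ratio over the kinetic read; more negative B-score means stronger inhibition of depolarization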
# Target sequence (Q61143 whole entry, looked up): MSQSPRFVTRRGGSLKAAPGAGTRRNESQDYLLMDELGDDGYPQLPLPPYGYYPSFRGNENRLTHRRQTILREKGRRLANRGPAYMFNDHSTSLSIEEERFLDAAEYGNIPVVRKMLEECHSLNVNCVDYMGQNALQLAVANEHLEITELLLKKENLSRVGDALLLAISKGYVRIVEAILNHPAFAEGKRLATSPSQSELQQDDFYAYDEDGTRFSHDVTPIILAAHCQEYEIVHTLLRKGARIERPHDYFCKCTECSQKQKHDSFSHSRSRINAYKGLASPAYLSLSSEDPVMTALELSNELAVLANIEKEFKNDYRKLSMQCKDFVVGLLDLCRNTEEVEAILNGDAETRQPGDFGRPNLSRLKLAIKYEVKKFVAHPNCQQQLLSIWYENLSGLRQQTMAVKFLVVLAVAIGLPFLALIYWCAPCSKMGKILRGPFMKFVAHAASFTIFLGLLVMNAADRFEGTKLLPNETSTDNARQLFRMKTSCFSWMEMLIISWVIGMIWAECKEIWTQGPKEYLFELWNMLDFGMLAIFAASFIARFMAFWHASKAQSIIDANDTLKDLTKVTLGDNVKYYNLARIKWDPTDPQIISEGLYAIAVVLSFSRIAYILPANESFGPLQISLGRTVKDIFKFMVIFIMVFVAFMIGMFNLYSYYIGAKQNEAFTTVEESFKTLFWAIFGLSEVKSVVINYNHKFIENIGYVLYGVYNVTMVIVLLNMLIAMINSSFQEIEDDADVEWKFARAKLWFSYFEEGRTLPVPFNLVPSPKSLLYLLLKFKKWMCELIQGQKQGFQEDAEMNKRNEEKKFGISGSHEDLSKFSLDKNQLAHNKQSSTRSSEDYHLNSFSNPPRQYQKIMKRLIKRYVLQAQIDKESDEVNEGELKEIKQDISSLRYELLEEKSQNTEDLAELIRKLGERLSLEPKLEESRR
# TRPC4 act = opens the mouse TRPC4 cation channel | Q9QUQ5 | HEK293 TRPC4beta/mu-opioid, Fluo4 calcium fluorescence; active compounds read high | B-score at 10 µM | 310,000 compounds, 0.49% hits | AID 2237;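 active = B-score above 5 SD of library B-scores, and initial fluorescence ratio not above library mean plus 5 SD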;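 also: positive B-score marks a calcium rise read as TRPC4 activation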
#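 System: HEK293 cells stably co-expressing mouse TRPC4beta and mu-opioid receptor; Schedule: Fluo4 dye loading 45 min at room temperature, 110 s recording; Detection: Fluo4 fluorescence, kinetic; Evaluation: B-scored integrated calcium fluorescence ratio; Controls: buffer (low) and maximal DAMGO (high).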
# TRPC4 potent = allosteric potentiators of mouse TRPC4 channel. Q9QUQ5. HEK293 TRPC4beta/mu-opioid, DAMGO EC20, Fluo-4 Ca2+ flux; active compounds read high. B-score at 10 µM. 310,000 compounds, 0.42% hits. AID 2227;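 active = B-score of calcium response area above 5 SD of library B-scores, with initial fluorescence ratio within 5 SD of library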;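 also: B-score of integrated fluorescence ratio over time as area under calcium response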
# TRPC6 activator = activates the mouse TRPC6 cation channel; Q61143; HEK293-TRPC6 membrane potential dye fluorescence; active compounds read high; B-score at 10 µM; 310,000 compounds, 0.13% hits;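 active = B-score of the integrated fluorescence ratio above library mean plus 3 SD, and starting fluorescence ratio within library mean plus 5 SD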;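 also: higher score means more depolarization so channel activation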
# Numbers without * were called inactive; i = inactive; nt = no result given.
SMILES,TRPC4 block,TRPC6 inh,TRPC4 act,TRPC4 potent,TRPC6 activator
C=CCn1c(N)c(C(=O)NCCC2=CCCCC2)sc1=S,i,i,i,i,i
CC(=O)N1CCC2(CC1)C(C#N)=C(N)Oc1n[nH]c(C)c12,i,i,i,i,i
Cc1cccc(COc2ccc(/C=N/NC(=O)c3nnn(-c4nonc4N)c3COc3ccc(F)cc3)cc2)c1,i,i,i,i,i
O=C(NC(=S)Nc1cc([N+](=O)[O-])ccc1O)C1CC1,i,i,i,i,i
Cc1ccc(OCCCCN2CCC(C)CC2)c(Br)c1,i,i,i,i,i
Clc1ccc2nc(CN3CCCc4ccccc43)cn2c1,i,i,i,21*,i
Cn1c(/C=N/c2nc3ccccc3[nH]2)nc2ccccc21,i,i,i,i,i
CCOC(=O)c1c(N2C(=O)Nc3ccccc3N2O)sc2c1CCCCC2,i,i,i,i,i
Cc1cccc(Nc2nc(NCCCN3CCOCC3)nc(N)c2[N+](=O)[O-])c1,-6*,i,i,i,i
CCN(CC)CCN(C(=O)CN1C(=O)c2ccccc2C1=O)c1nc2cc3c(cc2s1)OCO3,i,-8.7*,i,i,i
COc1ccc(C(=O)Nc2nc(-c3cccs3)cs2)cc1,-7*,i,i,i,i
CCn1c(N2CCN(C(=O)Nc3ccc(F)cc3)CC2)nc2ccccc21,i,i,118*,i,i
CCOC(=O)c1cc(C)[nH]c(=O)c1C#N,i,i,i,10*,i
CC1CC(C)CN(CCCNC(=O)CCC(=O)N2CCOc3ccccc32)C1 (stereo unspecified),i,i,73*,i,i
CCOc1ccccc1CN1CCC(n2nccc2NC(=O)CCc2ccccc2)CC1,-7*,i,i,i,i
O=C(CN1CCc2ccccc2C1)Nc1ccccc1F,i,i,i,i,i
COc1ccc(NC(=O)CSc2nnc(NC(=O)c3ccccc3C(=O)O)s2)cc1,i,i,i,i,i
CC(=O)N1CCc2cc(Br)cc(S(=O)(=O)NCCCN(C)Cc3ccccc3)c21,i,i,119*,i,i
O=C(NCC(c1ccco1)N1CCCC1)c1ccccc1F (stereo unspecified),i,i,i,i,i
Cc1cc(=O)oc2cc(N3C(=O)CC(Cc4ccccc4)C3=O)ccc12 (stereo unspecified),i,i,i,13*,i
Cc1ccc(Nc2ncc3c(n2)CC(C)(C)CC3=O)cc1,i,i,i,18*,i
CN(Cc1c(F)cccc1Cl)C(=O)CCc1c[nH]c2ccccc12,i,i,i,i,i
Cc1ccc(C)c(OCCCN2CCNCC2)c1,i,i,i,i,i
Cc1ccc(Cn2c(SCCN3CCCCC3)nc3c2c(=O)n(C)c(=O)n3C)cc1,i,i,43*,70*,i
O=C(Nc1cccc(Cl)c1)c1ccc(-n2cncn2)c([N+](=O)[O-])c1,i,-5.5*,i,i,i
SMILES,TRPC4 block,TRPC6 inh,TRPC4 act,TRPC4 potent,TRPC6 activator
COc1cccc(C(=O)NCCCN2CCN(CCCNC(=O)c3cccc(OC)c3)CC2)c1,i,i,i,12*,i
CC(C)(C)n1nnnc1C(c1ccc2ncccc2c1)N1CCC(O)CC1 (stereo unspecified),i,i,i,i,i
Cn1c(=O)c2c(nc(SCCN3CCOCC3)n2Cc2ccc(F)cc2)n(C)c1=O,i,i,i,i,i
CCCCN(C)CCNC(=O)c1cc2c(-c3cccc(OC)c3)nn(C)c2s1,i,i,i,25*,i
COc1ccc(/C=C/C(=O)Oc2cc(O)cc(O)c2)cc1,-7*,i,i,i,i
COc1ccc(-n2cc(CN(C)CCO)c(-c3cccc(F)c3)n2)cc1,i,i,i,i,i
CC(C)CN(C(=O)COC(=O)CCCc1c[nH]c2ccccc12)c1c(N)n(Cc2ccccc2)c(=O)[nH]c1=O,i,i,i,i,i
COC(=O)c1ccc(OCC(=O)NC2CCCCCC2)cc1,i,i,i,i,i
Fc1ccc(-n2cc(CNCCc3ccncc3)c(-c3ccccc3Cl)n2)cc1,-6*,i,i,i,i
CC(NC(=O)C1CC2CCCC(C1)C2=O)c1ccccc1 (stereo unspecified),i,i,i,i,i
OC(c1ccccc1)(c1ccc(F)cc1)C(c1ccccc1)N1CCOCC1 (stereo unspecified),i,i,i,i,i
CCOC(=O)c1nc(NCc2ccccc2)c2ccccc2n1,i,i,i,i,i
N=c1c(C(=O)NCc2ccc3c(c2)OCO3)cc2c(=O)n3ccccc3nc2n1Cc1cccnc1,i,i,i,i,i
CCn1c(=O)c2c(nc(SCC(=O)N3CCCC(C)C3)n2C)n(C)c1=O (stereo unspecified),i,i,i,i,i
Cn1c2c(c(=O)n(C)c1=O)C1c3cc(Cl)ccc3OCC1CO2 (stereo unspecified),i,i,i,i,i
O=C(Cc1ccccc1F)NC1CCCN(Cc2ccc(Cl)cc2)C1 (stereo unspecified),i,i,44*,i,i
Cc1ccn2c(CNCCCn3cccn3)c(C(=O)N3CCCCCC3)nc2c1,-7*,i,i,i,i
Cc1cccc(NC(=S)NCC(c2cccnc2)N(C)C)c1C (stereo unspecified),i,i,101*,i,i
COc1ccc(-c2nc(CN3CCC(C(=O)NC4CCCC4)CC3)c(C)o2)cc1OC,i,i,101*,i,i
CC(=O)c1ccc(N2CCN(CC(O)COC(c3ccccc3)c3ccccc3)CC2)cc1 (stereo unspecified),i,i,i,11*,i
Cc1sc2ncnc(N3CCC(C(=O)Nc4ccc(Br)cc4Br)CC3)c2c1C,i,i,i,i,i
CCN1CCN(CCNC(=O)C2CCN(Cc3nc(-c4ccc(Cl)cc4)oc3C)CC2)CC1,i,i,i,i,i

# Assay outcomes: PubChem BioAssay, Johns Hopkins Ion Channel Center
